# Values joined by “and” are separate entries in the source; they are usually repeats but may differ in a detail not shown here. Equal values may be shown once.
# System: HEK-293T
# Assay: Multiplex assay against HEK293T
# Format: toxicity, cell-based
# Details: human, 12 h, 1 µM, compound concentration 1 uM
# How it was run: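 Imaging took place on a CQ1 microscope at 37°C and 5% CO2 once compound had been added to live cells stained at seeding with Hoechst33342, BioTracker Green Microtubule Cytoskeleton Dye, MitoTracker Red and Annexin V Alexa Fluor 680. CellPathfinder machine-learning gating classed cells as Hoechst high-intensity objects or normal cells, classed normal cells as having healthy, pyknosed or fragmented nuclei, and classed pyknosed cells as mitotic or apoptotic. Tubulin, mitochondrial-mass and membrane-permeability phenotypes are per cents of the healthy-nucleus cells.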
SMILES,Population Apoptotic (%),Population Fragmented Nuclei (%),Population Healthy Nuclei (%),Population Hoechst High Intensity Objects (%),Population Membrane Permeable-Phenotype (%),Population Mitochondria Different-Phenotype (%),Population Mitotic Cells (%),Population Normal (%),Population Pyknosed Nuclei (%),Population Tubulin-Different-Phenotype (%)
Br.CS(=O)(=O)Nc1c(O)ccc2c1CCCC2C1=NCCN1 (stereo not drawn),40% and 43%,7% and 5%,80% and 81%,5% and 8%,0%,45% and 52%,59% and 56%,94% and 91%,12%,26% and 18%
Cc1sc2c(c1C)C(c1ccc(Cl)cc1)=N[C@H](CC(=O)OC(C)(C)C)c1nnc(C)n1-2,40% and 44%,8% and 6%,80% and 76%,8% and 9%,0%,49% and 65%,60% and 55%,91% and 90%,10% and 17%,32% and 26%
CN(C)c1ccnc2sc3c(=O)n(N4CCCCCC4)cnc3c12,45% and 51%,9% and 5%,76% and 82%,4% and 8%,1% and 0%,50% and 67%,54% and 48%,95% and 91%,13% and 12%,43% and 25%

# Same assay, conditions: human, 12 h, 1 µM, compound concentration 1 uM
row,SMILES,Total Cell Count
1,Br.CS(=O)(=O)Nc1c(O)ccc2c1CCCC2C1=NCCN1 (stereo not drawn),407 and 334
2,Cc1sc2c(c1C)C(c1ccc(Cl)cc1)=N[C@H](CC(=O)OC(C)(C)C)c1nnc(C)n1-2,478 and 333
3,CN(C)c1ccnc2sc3c(=O)n(N4CCCCCC4)cnc3c12,360 and 335

# Same assay, conditions: human, 12 h, 10 µM, compound concentration 10 uM
SMILES,Population Apoptotic (%),Population Fragmented Nuclei (%),Population Healthy Nuclei (%),Population Hoechst High Intensity Objects (%),Population Membrane Permeable-Phenotype (%),Population Mitochondria Different-Phenotype (%),Population Mitotic Cells (%),Population Normal (%),Population Pyknosed Nuclei (%),Population Tubulin-Different-Phenotype (%)
Br.CS(=O)(=O)Nc1c(O)ccc2c1CCCC2C1=NCCN1 (stereo not drawn),48% and 55%,8% and 6%,76% and 79%,12% and 14%,0%,60% and 67%,52% and 44%,87% and 85%,14%,33% and 26%
Cc1sc2c(c1C)C(c1ccc(Cl)cc1)=N[C@H](CC(=O)OC(C)(C)C)c1nnc(C)n1-2,41% and 66%,7% and 5%,76% and 72%,7% and 10%,0%,74% and 90%,58% and 33%,92% and 89%,15% and 21%,67% and 70%
CN(C)c1ccnc2sc3c(=O)n(N4CCCCCC4)cnc3c12,36% and 59%,4% and 9%,81% and 72%,10% and 13%,0%,78% and 76%,63% and 40%,89% and 86%,14% and 17%,79% and 59%

# Same assay, conditions: human, 12 h, 10 µM, compound concentration 10 uM
row,SMILES,Total Cell Count
1,Br.CS(=O)(=O)Nc1c(O)ccc2c1CCCC2C1=NCCN1 (stereo not drawn),381 and 292
2,Cc1sc2c(c1C)C(c1ccc(Cl)cc1)=N[C@H](CC(=O)OC(C)(C)C)c1nnc(C)n1-2,395 and 303
3,CN(C)c1ccnc2sc3c(=O)n(N4CCCCCC4)cnc3c12,387 and 308

# Same assay, conditions: human, 24 h, 1 µM, compound concentration 1 uM
SMILES,Population Apoptotic (%),Population Fragmented Nuclei (%),Population Healthy Nuclei (%),Population Hoechst High Intensity Objects (%),Population Membrane Permeable-Phenotype (%),Population Mitochondria Different-Phenotype (%),Population Mitotic Cells (%),Population Normal (%),Population Pyknosed Nuclei (%),Population Tubulin-Different-Phenotype (%)
Br.CS(=O)(=O)Nc1c(O)ccc2c1CCCC2C1=NCCN1 (stereo not drawn),38% and 55%,10% and 6%,79% and 80%,5% and 8%,1% and 0%,34% and 41%,61% and 44%,94% and 91%,10% and 13%,21% and 17%
Cc1sc2c(c1C)C(c1ccc(Cl)cc1)=N[C@H](CC(=O)OC(C)(C)C)c1nnc(C)n1-2,32%,10%,76% and 82%,5% and 6%,0%,29% and 43%,68% and 67%,94% and 93%,13% and 6%,19% and 11%
CN(C)c1ccnc2sc3c(=O)n(N4CCCCCC4)cnc3c12,30% and 25%,10% and 7%,76% and 84%,4% and 5%,1% and 0%,27% and 51%,70% and 74%,95% and 94%,12% and 7%,24% and 22%

# Same assay, conditions: human, 24 h, 1 µM, compound concentration 1 uM
row,SMILES,Total Cell Count
1,Br.CS(=O)(=O)Nc1c(O)ccc2c1CCCC2C1=NCCN1 (stereo not drawn),549 and 387
2,Cc1sc2c(c1C)C(c1ccc(Cl)cc1)=N[C@H](CC(=O)OC(C)(C)C)c1nnc(C)n1-2,609 and 479
3,CN(C)c1ccnc2sc3c(=O)n(N4CCCCCC4)cnc3c12,510 and 470

# Same assay, conditions: human, 24 h, 10 µM, compound concentration 10 uM
SMILES,Population Apoptotic (%),Population Fragmented Nuclei (%),Population Healthy Nuclei (%),Population Hoechst High Intensity Objects (%),Population Membrane Permeable-Phenotype (%),Population Mitochondria Different-Phenotype (%),Population Mitotic Cells (%),Population Normal (%),Population Pyknosed Nuclei (%),Population Tubulin-Different-Phenotype (%)
Br.CS(=O)(=O)Nc1c(O)ccc2c1CCCC2C1=NCCN1 (stereo not drawn),30% and 34%,11%,75% and 77%,6% and 11%,0%,40% and 46%,69% and 65%,93% and 88%,12% and 10%,23% and 21%
Cc1sc2c(c1C)C(c1ccc(Cl)cc1)=N[C@H](CC(=O)OC(C)(C)C)c1nnc(C)n1-2,41% and 49%,8% and 3%,68% and 76%,4% and 6%,0% and 1%,64% and 76%,58% and 50%,95% and 93%,23% and 19%,46% and 47%
CN(C)c1ccnc2sc3c(=O)n(N4CCCCCC4)cnc3c12,42% and 66%,7% and 10%,76% and 74%,8% and 13%,0%,80% and 75%,57% and 33%,91% and 86%,16% and 15%,71% and 53%

# Same assay, conditions: human, 24 h, 10 µM, compound concentration 10 uM
row,SMILES,Total Cell Count
1,Br.CS(=O)(=O)Nc1c(O)ccc2c1CCCC2C1=NCCN1 (stereo not drawn),451 and 377
2,Cc1sc2c(c1C)C(c1ccc(Cl)cc1)=N[C@H](CC(=O)OC(C)(C)C)c1nnc(C)n1-2,468 and 378
3,CN(C)c1ccnc2sc3c(=O)n(N4CCCCCC4)cnc3c12,428 and 359

# Same assay, conditions: human, 48 h, 1 µM, compound concentration 1 uM
SMILES,Population Apoptotic (%),Population Fragmented Nuclei (%),Population Healthy Nuclei (%),Population Hoechst High Intensity Objects (%),Population Membrane Permeable-Phenotype (%),Population Mitochondria Different-Phenotype (%),Population Mitotic Cells (%),Population Normal (%),Population Pyknosed Nuclei (%),Population Tubulin-Different-Phenotype (%)
Br.CS(=O)(=O)Nc1c(O)ccc2c1CCCC2C1=NCCN1 (stereo not drawn),12% and 29%,14% and 11%,78%,4% and 6%,0%,20% and 22%,87% and 70%,95% and 93%,7% and 9%,14% and 12%
Cc1sc2c(c1C)C(c1ccc(Cl)cc1)=N[C@H](CC(=O)OC(C)(C)C)c1nnc(C)n1-2,18% and 30%,11% and 14%,80% and 79%,3% and 4%,1% and 0%,16% and 21%,81% and 69%,96% and 95%,7% and 5%,10% and 12%
CN(C)c1ccnc2sc3c(=O)n(N4CCCCCC4)cnc3c12,27% and 20%,13% and 11%,78% and 82%,2% and 3%,0% and 2%,23% and 31%,72% and 80%,97% and 96%,7% and 6%,14% and 15%

# Same assay, conditions: human, 48 h, 1 µM, compound concentration 1 uM
row,SMILES,Total Cell Count
1,Br.CS(=O)(=O)Nc1c(O)ccc2c1CCCC2C1=NCCN1 (stereo not drawn),859 and 532
2,Cc1sc2c(c1C)C(c1ccc(Cl)cc1)=N[C@H](CC(=O)OC(C)(C)C)c1nnc(C)n1-2,1012 and 685
3,CN(C)c1ccnc2sc3c(=O)n(N4CCCCCC4)cnc3c12,721 and 663

# Same assay, conditions: human, 48 h, 10 µM, compound concentration 10 uM
SMILES,Population Apoptotic (%),Population Fragmented Nuclei (%),Population Healthy Nuclei (%),Population Hoechst High Intensity Objects (%),Population Membrane Permeable-Phenotype (%),Population Mitochondria Different-Phenotype (%),Population Mitotic Cells (%),Population Normal (%),Population Pyknosed Nuclei (%),Population Tubulin-Different-Phenotype (%)
Br.CS(=O)(=O)Nc1c(O)ccc2c1CCCC2C1=NCCN1 (stereo not drawn),34% and 48%,16% and 14%,76% and 79%,4%,1% and 0%,22% and 27%,65% and 51%,95%,6% and 5%,12% and 11%
Cc1sc2c(c1C)C(c1ccc(Cl)cc1)=N[C@H](CC(=O)OC(C)(C)C)c1nnc(C)n1-2,31% and 55%,9% and 8%,73% and 76%,3% and 5%,0%,47% and 66%,68% and 44%,96% and 94%,16% and 15%,19% and 28%
CN(C)c1ccnc2sc3c(=O)n(N4CCCCCC4)cnc3c12,70% and 57%,15% and 11%,72% and 75%,8% and 6%,0%,66% and 63%,29% and 42%,91% and 93%,12%,54% and 45%

# Same assay, conditions: human, 48 h, 10 µM, compound concentration 10 uM
row,SMILES,Total Cell Count
1,Br.CS(=O)(=O)Nc1c(O)ccc2c1CCCC2C1=NCCN1 (stereo not drawn),671 and 584
2,Cc1sc2c(c1C)C(c1ccc(Cl)cc1)=N[C@H](CC(=O)OC(C)(C)C)c1nnc(C)n1-2,641 and 525
3,CN(C)c1ccnc2sc3c(=O)n(N4CCCCCC4)cnc3c12,497 and 450
